In ChEMBL document CHEMBL1914325, “Largazole and analogues with modified metal-binding motifs targeting histone deacetylases: synthesis and biological evaluation” (2011):
Activity calls are given as the source filed them. The rule behind the calls is not given here.

What was measured:
[1] = target: Histone deacetylase 1 (Homo sapiens) (UniProt Q13547); test: Inhibition of HDAC1 from human HeLa nuclear extract after 1 hr by fluorimetric assay
In short: (§1)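 Fluor de Lys fluorimetric deacetylase assay run per the kit protocol. Inhibitor, enzyme and substrate were incubated 1 h, then developer was added and incubated before reading. Recombinant HDAC1 or HDAC6 was tested at 1 µM inhibitor; HeLa nuclear extract served as the class 1/2 HDAC source. Analogue + substrate + developer was the signal control. Three experiments, each in triplicate; SD of triplicates.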

[2] = target: Histone deacetylase 1 (Homo sapiens) (UniProt Q13547); test: Inhibition of recombinant HDAC1 at 1 uM after 1 hr by fluorimetric assay; in short: as §1
[3] = target: T1, Protein deacetylase HDAC6 (Homo sapiens) (UniProt Q9UBN7); test: Inhibition of recombinant HDAC6 at 1 uM after 1 hr by fluorimetric assay; in short: as §1
T1 sequence (whole entry): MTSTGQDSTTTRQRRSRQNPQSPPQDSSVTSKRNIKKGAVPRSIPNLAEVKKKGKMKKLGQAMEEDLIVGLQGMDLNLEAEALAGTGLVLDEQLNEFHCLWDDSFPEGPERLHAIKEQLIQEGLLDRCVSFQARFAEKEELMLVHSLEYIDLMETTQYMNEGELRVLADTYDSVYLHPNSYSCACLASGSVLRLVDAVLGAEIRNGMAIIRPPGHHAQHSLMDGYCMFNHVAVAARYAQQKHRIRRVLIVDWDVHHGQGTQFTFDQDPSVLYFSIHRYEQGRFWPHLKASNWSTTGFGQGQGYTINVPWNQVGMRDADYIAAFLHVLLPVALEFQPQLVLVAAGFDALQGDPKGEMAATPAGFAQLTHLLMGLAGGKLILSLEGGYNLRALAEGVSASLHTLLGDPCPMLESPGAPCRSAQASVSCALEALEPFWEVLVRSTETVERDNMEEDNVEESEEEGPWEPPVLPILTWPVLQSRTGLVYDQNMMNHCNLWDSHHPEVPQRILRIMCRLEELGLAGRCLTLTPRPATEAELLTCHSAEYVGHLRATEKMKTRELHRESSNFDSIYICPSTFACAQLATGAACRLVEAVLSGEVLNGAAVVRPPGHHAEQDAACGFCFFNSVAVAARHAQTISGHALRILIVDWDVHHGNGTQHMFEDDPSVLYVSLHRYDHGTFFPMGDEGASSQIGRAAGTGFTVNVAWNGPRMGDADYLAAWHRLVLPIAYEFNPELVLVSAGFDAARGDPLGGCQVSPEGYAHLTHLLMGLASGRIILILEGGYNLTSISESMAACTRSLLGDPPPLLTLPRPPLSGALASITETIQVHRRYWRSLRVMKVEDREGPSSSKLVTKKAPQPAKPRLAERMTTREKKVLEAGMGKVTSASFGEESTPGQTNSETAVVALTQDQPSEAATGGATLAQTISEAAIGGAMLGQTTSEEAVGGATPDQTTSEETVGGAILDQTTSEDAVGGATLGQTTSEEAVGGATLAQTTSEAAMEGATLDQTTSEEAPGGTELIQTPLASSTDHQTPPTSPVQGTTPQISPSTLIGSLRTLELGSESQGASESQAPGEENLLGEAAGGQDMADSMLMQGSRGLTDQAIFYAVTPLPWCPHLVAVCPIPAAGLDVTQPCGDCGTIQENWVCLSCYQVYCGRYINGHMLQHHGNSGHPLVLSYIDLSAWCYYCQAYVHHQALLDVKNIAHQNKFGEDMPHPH

[4] = target: T1, Protein deacetylase HDAC6 (Homo sapiens); test: Inhibition of HDAC6 in human HCT116 cells assessed as increase in alpha tubulin acetylation at 0.01 to 1 uM after 24 hrs by Western blot analysis; type: cell-based; details: HCT-116
In short: (§2)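 HCT116 cells treated 24 h with 10 nM, 100 nM or 1 µM compound, with DMSO as vehicle control. Acetylation of histone or α-tubulin was measured by Western blot of whole-cell lysates, detected with infrared dye-conjugated secondary antibodies and infrared scanning.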

[5] = target: Histone deacetylase 1 (Homo sapiens) (UniProt Q13547); test: Inhibition of HDAC1 in human HCT116 cells assessed as increase in histone H3 acetylation at 1 uM after 24 hrs by Western blot analysis; type: cell-based; details: HCT-116; in short: as §2
[6] = target: Histone deacetylase 1 (Homo sapiens) (UniProt Q13547); test: Inhibition of HDAC1 in human HCT116 cells assessed as increase in histone H3 acetylation at 10 nM after 24 hrs by Western blot analysis; type: cell-based; details: HCT-116; in short: as §2
[7] = target: T1, Protein deacetylase HDAC6 (Homo sapiens); test: Inhibition of recombinant human HDAC6 after 1 hr by fluorimetric assay
HCT-116 [8] = test: Growth inhibition of human HCT116 cells at 5 uM after 96 hrs by MTS assay; type: functional, cell-based
In short: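 HCT116 cells seeded at 3 × 10^4 cells/well in quadruplicate and left to attach overnight. Medium was replaced with fresh medium containing compound at 10 nM, 100 nM, 1 µM or 5 µM, then incubated 96 h at 37 °C in 5% CO2. MTS reagent was added for 1.5 h at 37 °C and absorbance read at 490 nm.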

[9] = target: Histone deacetylase 1 (Homo sapiens) (UniProt Q13547); details: HCT-116, 100 nM
HCT-116 [10] = test: Growth inhibition of human HCT116 cells after 96 hrs by MTS assay; type: functional; details: HCT-116, 96 h
In short: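 HCT116 cells seeded at 3 × 10^4 cells/well in quadruplicate and allowed to attach overnight. Medium then replaced with fresh medium containing compound (10 nM, 100 nM, 1 µM, 5 µM). Cells incubated 96 h at 37 °C, 5% CO2. MTS reagent (CellTiter 96 One Solution) added for 1.5 h at 37 °C, then absorbance read at 490 nm. GI50 estimated from the growth curves.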

Sequence of Histone deacetylase 1 (Homo sapiens) (Q13547 whole entry): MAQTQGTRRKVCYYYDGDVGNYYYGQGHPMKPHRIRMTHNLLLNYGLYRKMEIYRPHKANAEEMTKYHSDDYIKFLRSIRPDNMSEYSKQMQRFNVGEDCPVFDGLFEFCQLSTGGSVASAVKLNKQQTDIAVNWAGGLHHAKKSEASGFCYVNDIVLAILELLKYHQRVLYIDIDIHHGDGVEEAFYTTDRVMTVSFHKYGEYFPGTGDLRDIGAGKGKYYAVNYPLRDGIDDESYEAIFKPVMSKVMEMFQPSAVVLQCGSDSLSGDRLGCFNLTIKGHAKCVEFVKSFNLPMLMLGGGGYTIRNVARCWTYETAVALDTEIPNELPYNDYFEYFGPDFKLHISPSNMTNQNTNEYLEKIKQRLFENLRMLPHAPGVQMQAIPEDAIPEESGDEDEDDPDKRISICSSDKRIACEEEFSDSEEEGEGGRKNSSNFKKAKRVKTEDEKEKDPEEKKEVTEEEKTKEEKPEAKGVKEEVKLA

| inhibition [1] | inhibition [2] | inhibition [3] [%] | inhibition [4] | inhibition [5] | inhibition [6] | inhibition [7] | Compound | growth inhibition (GI) (HCT-116 [8]) | inhibition [9] | GI50 (HCT-116 [10]) [nM] |
| --- | --- | --- | --- | --- | --- | --- | --- | --- | --- | --- |
| Active | 80% | 50 | inactive | Active | inactive | Active | CC(C)[C@@H]1NC(=O)[C@]2(C)CSC(=N2)c2csc(n2)CNC(=O)C[C@@H](/C=C/CCSCc2cccs2)OC1=O | Active | – | – |
| Active | 30% | 50 | inactive | – | inactive | Active | CC(C)[C@@H]1NC(=O)[C@]2(C)CSC(=N2)c2csc(n2)CNC(=O)C[C@@H](/C=C/CCSCc2ccccc2O)OC1=O | Active | – | – |
| Active | 80% | 50 | inactive | Active | inactive | Active | CC(C)[C@@H]1NC(=O)[C@]2(C)CSC(=N2)c2csc(n2)CNC(=O)C[C@@H](/C=C/CCSCc2ccccn2)OC1=O | – | – | 1000 |

| Compound | inhibition [1] | inhibition [2] | inhibition [3] [%] | inhibition [4] | inhibition [5] | inhibition [6] | inhibition [7] | growth inhibition (GI) (HCT-116 [8]) | inhibition [9] | GI50 (HCT-116 [10]) [nM] |
| --- | --- | --- | --- | --- | --- | --- | --- | --- | --- | --- |
| CCCCCCCC(=O)SCC/C=C/[C@@H]1CC(=O)NCc2nc(cs2)C2=N[C@@](C)(CS2)C(=O)N[C@@H](C(C)C)C(=O)O1 [LARGAZOLE] | Active | Active | 50 | inactive | – | inactive | Active | – | Active | 10 |
